Compound activity from PubChem.
TRPC6 act: activates the mouse TRPC6 cation channel; Q61143; HEK293-TRPC6 membrane potential dye fluorescence; hits give high values; B-score at 10 µM; actives 0.13% (n = 310,000); AID 2550;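 active means B-score of the integrated fluorescence ratio above library mean plus 3 SD, and starting fluorescence ratio within library mean plus 5 SD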;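 further: higher score means more depolarization so channel activation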
Target sequence (Q61143 whole entry, looked up): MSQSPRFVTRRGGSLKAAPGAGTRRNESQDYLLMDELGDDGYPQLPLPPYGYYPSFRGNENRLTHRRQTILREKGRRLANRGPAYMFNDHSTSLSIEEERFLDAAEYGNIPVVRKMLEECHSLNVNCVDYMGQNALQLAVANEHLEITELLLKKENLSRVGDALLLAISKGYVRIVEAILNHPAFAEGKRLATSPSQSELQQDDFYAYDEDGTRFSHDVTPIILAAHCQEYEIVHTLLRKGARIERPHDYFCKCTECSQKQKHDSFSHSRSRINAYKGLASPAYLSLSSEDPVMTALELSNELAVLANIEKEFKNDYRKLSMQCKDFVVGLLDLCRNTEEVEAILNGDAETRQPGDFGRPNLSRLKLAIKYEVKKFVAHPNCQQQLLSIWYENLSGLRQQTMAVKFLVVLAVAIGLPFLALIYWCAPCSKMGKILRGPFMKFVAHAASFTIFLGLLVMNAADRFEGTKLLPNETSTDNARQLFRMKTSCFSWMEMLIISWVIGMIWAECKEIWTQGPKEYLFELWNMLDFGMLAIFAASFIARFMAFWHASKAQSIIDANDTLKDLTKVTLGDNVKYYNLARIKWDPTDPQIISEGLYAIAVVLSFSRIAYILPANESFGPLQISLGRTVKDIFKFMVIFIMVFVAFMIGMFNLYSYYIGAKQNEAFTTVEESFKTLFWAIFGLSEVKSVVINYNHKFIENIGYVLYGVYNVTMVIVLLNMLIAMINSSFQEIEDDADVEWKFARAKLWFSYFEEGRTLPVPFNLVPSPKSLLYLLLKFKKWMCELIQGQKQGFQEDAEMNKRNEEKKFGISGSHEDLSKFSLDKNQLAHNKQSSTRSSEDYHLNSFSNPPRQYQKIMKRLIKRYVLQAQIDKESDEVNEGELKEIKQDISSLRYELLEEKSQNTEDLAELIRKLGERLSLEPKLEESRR
TRPC4 potent: TRPC4 (mouse) allosteric potentiation | Q9QUQ5 | HEK293 TRPC4beta/mu-opioid, DAMGO EC20, Fluo-4 Ca2+ flux; hits give high values | B-score at 10 µM | actives 0.42% (n = 310,000) | AID 2227;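 active means B-score of calcium response area above 5 SD of library B-scores, with initial fluorescence ratio within 5 SD of library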
TRPC4 inh: inhibitors of mouse TRPC4 channel | Q9QUQ5 | HEK293 TRPC4beta/mu-opioid, DAMGO-evoked Fluo4 calcium flux; hits give low values | B-score at 10 µM | actives 0.39% (n = 300,000);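 active means B-score over 3 SD under the library average, no early fluorescence shift, positive overall ratio signal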
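Material: HEK293 cells with stable TRPC4beta plus mu-opioid receptor expression / Probe or stimulus: DAMGO in two steps, submaximal then maximal / Compound: single concentration per test compound / Technique: kinetic Fluo4 fluorescence imaging of calcium influx / Read-out: per-well B score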
TRPC6 inh: inhibitors of mouse TRPC6 channel; Q61143; HEK293-TRPC6, membrane potential dye, ACh-evoked depolarization; hits give low values; B-score at 10 µM; actives 1.1% (n = 310,000); AID 2553;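 active means B-score under library mean minus 3 SD, initial fluorescence not abnormally high, positive integrated signal ratio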;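 further: B-score derived from integrated fluorescence ratio over the kinetic read; more negative B-score means stronger inhibition of depolarization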
TRPC4 agonist: opens the mouse TRPC4 cation channel; Q9QUQ5; HEK293 TRPC4beta/mu-opioid, Fluo4 calcium fluorescence; hits give high values; actives 0.49% (n = 310,000); AID 2237; B-score at 10 µM;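 active means B-score above 5 SD of library B-scores, and initial fluorescence ratio not above library mean plus 5 SD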;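 further: positive B-score marks a calcium rise read as TRPC4 activation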
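Assay system: HEK293 stable line with TRPC4beta plus mu-opioid receptor. Times: dye 45 min RT, read 110 s. Measured by: kinetic Fluo4 calcium fluorescence. Measure: B score of integrated ratio. Controls: assay buffer as low control, maximal DAMGO as high control.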
TRPC4 spec 2: second selectivity test of TRPC6 inhibitors: effect on mouse TRPC4. shares compounds with TRPC6 inh. HEK293 TRPC4/MOR, membrane potential dye fluorescence; channel activated by saturating DAMGO dose. inhibition, % at 10 µM. actives 42% (n = 920);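 active means compounds whose fluorescence signal differed from control wells by over 3 SD, either direction, in both duplicate plates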
TRPC4 spec: tests whether TRPC6 inhibitors also affect mouse TRPC4 | HEK293 TRPC4/mu-opioid, membrane potential fluorescence | actives 61% (n = 920) | activity change, negative = inhibition, % at 10 µM | shares compounds with TRPC6 inh;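 active means rise or fall in signal beyond 3 SD of buffer-only wells in both replicate plates, either sign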;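 further: integrated kinetic ratio of fluorescence range over baseline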
HEK293 MPD ctr 2-1: parental HEK293 nonspecific activity of TRPC6 inhibitors, second screen. shares compounds with TRPC6 inh. parental HEK293 membrane potential dye fluorescence; maximal acetylcholine challenge after compound addition. signal change vs control, % at 10 µM. actives 31% (n = 920). AID 2779;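 active means membrane potential signal moving either way by over 3 SD of the maximum-effect control, in both duplicate plates, meaning non-specific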
HEK293 MPD ctr-1: checks TRPC6 inhibitor effects in parental HEK293 cells. shares compounds with TRPC6 inh. parental HEK293 membrane potential dye fluorescence. membrane potential signal change, % at 10 µM. actives 60% (n = 920). AID 2780;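 active means membrane potential signal shifting up or down by more than 3 SD of buffer-only wells, on both duplicate plates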
HEK293 MPD ctr-2: parental HEK293 nonspecific activity of TRPC6 modulators; shares compounds with TRPC6 inh; membrane potential dye fluorescence; membrane potential signal change, % at 10 µM; actives 51% (n = 2,400); AID 488924;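 active means membrane potential signal moves up or down beyond 5 SD from buffer-only wells, on both duplicate plates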
HEK293 MPD ctr 2-2: second counter-screen for TRPC6 modulators: effect in parental HEK293 cells. inhibition, % at 10 µM. AID 488926. actives 14% (n = 2,400). membrane potential dye fluorescence; after compound, maximal acetylcholine stimulation. shares compounds with TRPC6 inh;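 active means membrane potential signal drops by more than 5 SD from the mean control signal, in both duplicate plates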
TRPC4 ctr mod: selectivity of TRPC6 modulators against mouse TRPC4 | percent change from control (negative = decrease, positive = increase), % at 10 µM | HEK293 TRPC4/mu-opioid, membrane potential fluorescence | shares compounds with TRPC6 inh | actives 69% (n = 2,400);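 active means membrane potential signal moved up or down beyond 5 SD of buffer control wells, in both duplicate plates, actives on both sides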
TRPC4 ctr inh 2: mouse TRPC4 off-target activity of TRPC6 modulators, second screen. shares compounds with TRPC6 inh. HEK293 TRPC4/mu-opioid, membrane potential dye fluorescence; stimulated with maximal-effect DAMGO. inhibition, % at 10 µM. actives 55% (n = 2,400). AID 488928;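 active means drop in membrane potential signal beyond 5 SD of the control wells in both duplicate plates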;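 further: TRPC4 counter screen for TRPC6 hits run under conditions tuned for TRPC6 not TRPC4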
TRPC6 inh conf: confirmation of mouse TRPC6 inhibitors | inhibition, % at 10 µM | actives 43% (n = 3,300) | HEK293-TRPC6, membrane potential dye, ACh-evoked depolarization | shares compounds with TRPC6 inh;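 active means fluorescence ratio falls more than 5 SD below the full-stimulation control mean, in both duplicate runs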;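 further: integrated fluorescence ratio of peak minus minimum over baseline after agonist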
TRPC6 act confirm: confirmation of mouse TRPC6 activators; shares compounds with TRPC6 inh; HEK293-TRPC6 membrane potential dye fluorescence, FDSS; activation, % at 10 µM; actives 11% (n = 2,800);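 active means ratio signal rise beyond 5 SD above unstimulated control wells' mean, seen in both duplicate runs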
Each line names hits and unclear results; the compound was inactive in the other large screens (follow-up assays come after a bar, where shown). Hits are enriched below; roughly 2.3% of the tested compounds scored in any of these assays.

O=C(CN(CC1CCCO1)C(=O)CNS(=O)(=O)c1ccc(F)cc1)NCCc1ccccc1 (centres undefined)	none
NC(=O)CCN1CCN(Cc2nc(C(c3ccccc3)c3ccccc3)no2)CC1	TRPC6 inh -7.91 | TRPC4 spec 2 inactive | TRPC4 spec inactive | HEK293 MPD ctr 2-1 inactive | HEK293 MPD ctr-1 inactive | TRPC6 inh conf inactive | TRPC6 act confirm inactive
COCCCNC(=O)CCn1nc(-c2ccc(Cl)cc2)ccc1=O	TRPC6 inh -5.24 | HEK293 MPD ctr-2 inactive | HEK293 MPD ctr 2-2 inactive | TRPC4 ctr mod inactive | TRPC4 ctr inh 2 inactive | TRPC6 inh conf inactive | TRPC6 act confirm inactive
COc1ccc(-c2nc(CS(=O)CC(=O)NC3CCC(C)CC3)c(C)o2)cc1OC (centres undefined)	TRPC6 inh -6.21 | HEK293 MPD ctr-2 inactive | HEK293 MPD ctr 2-2 inactive | TRPC4 ctr mod 13.0% | TRPC4 ctr inh 2 29.0% | TRPC6 inh conf 71.0%
CCCN(CCC)CCCNC(=S)Nc1ccc2nc(N3CCCC3)cc(C)c2c1	TRPC6 inh -8 | TRPC4 spec 2 inactive | TRPC4 spec -15% | HEK293 MPD ctr 2-1 19% | HEK293 MPD ctr-1 -166% | TRPC6 inh conf inactive | TRPC6 act confirm inactive
Cc1ccccc1Cn1c(=O)n(C)c(=O)c2sccc21	none
N#CC1=C(N)OC2=C(CN(Cc3ccccc3)C/C2=C\c2cccnc2)C1c1cccnc1 (centres undefined)	none
C=CCn1c(CCC(O)COCCCCC)n[nH]c1=S (centres undefined)	none
COc1ccccc1C1CCN(Cc2ccc(C)cc2)CC1	none
O=C(NCc1cnn(-c2ccccc2)c1)C1CCC(=O)N(C2CC2)C1 (centres undefined)	none
c1ccc(CN2CCC(Nc3nc(-c4cccnc4)nc4ccccc34)CC2)cc1	TRPC6 inh -6.3 | HEK293 MPD ctr-2 -294% | HEK293 MPD ctr 2-2 inactive | TRPC4 ctr mod -52% | TRPC4 ctr inh 2 66% | TRPC6 inh conf 56% | TRPC6 act confirm inactive
CCN(CC)CC(=O)Nc1ccc(-c2nc3cc(NC(=O)CN(CC)CC)ccc3o2)cc1	TRPC6 inh -8.7 | TRPC4 spec 2 72% | TRPC4 spec inactive | HEK293 MPD ctr 2-1 inactive | HEK293 MPD ctr-1 inactive | TRPC6 inh conf inactive
